Series [1] concerns the target T1, Estrogen receptor (Homo sapiens) (UniProt P03372).
T1 sequence (whole entry): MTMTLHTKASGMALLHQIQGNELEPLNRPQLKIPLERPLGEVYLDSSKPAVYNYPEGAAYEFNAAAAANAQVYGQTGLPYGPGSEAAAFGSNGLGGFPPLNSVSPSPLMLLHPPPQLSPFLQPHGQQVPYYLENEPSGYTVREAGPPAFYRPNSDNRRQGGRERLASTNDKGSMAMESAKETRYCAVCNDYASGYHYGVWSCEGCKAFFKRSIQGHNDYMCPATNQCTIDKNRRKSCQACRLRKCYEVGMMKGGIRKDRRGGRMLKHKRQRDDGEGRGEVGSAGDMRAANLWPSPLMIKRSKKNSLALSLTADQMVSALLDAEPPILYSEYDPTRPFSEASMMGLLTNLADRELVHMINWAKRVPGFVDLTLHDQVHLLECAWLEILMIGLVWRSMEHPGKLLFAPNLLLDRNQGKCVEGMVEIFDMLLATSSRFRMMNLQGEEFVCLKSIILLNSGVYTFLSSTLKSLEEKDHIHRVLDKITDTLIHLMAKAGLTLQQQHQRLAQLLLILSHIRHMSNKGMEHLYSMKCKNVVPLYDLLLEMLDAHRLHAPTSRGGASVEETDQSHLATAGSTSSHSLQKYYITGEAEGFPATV
Description: Relative binding affinity for estrogen receptor 1 (ER-alpha) of lamb uterine cytosol. The note with it: Ovis aries; target entry is the homologue from another species. The gist of the method:
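Cytosol from frozen sheep (lamb) uteri in 0.05 M Tris-HCl, 0.25 M sucrose, 0.1% β-mercaptoethanol, pH 7.4. Incubated 3 h at 0°C with 2×10⁻⁹ M [6,7-3H]-estradiol and nine competitor concentrations. Bound and free separated by protamine sulfate precipitation. 50% displacement concentration from logit plot; RBA relative to estradiol = 100%; mean of at least two experiments.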

The target of series [2] is Estrogen receptor beta (Homo sapiens) (UniProt Q92731). The series is described as follows: Relative binding affinity for estrogen receptor 2 (ER-beta). The gist of the method: (§1)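 Incubated 3 h at 0°C with 2×10⁻⁹ M [3H]-estradiol plus nine competitor levels. Protamine sulfate separation, logit analysis of 50% displacement. RBA vs estradiol (100%); mean of at least two experiments.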
Sequence of Estrogen receptor beta (Homo sapiens) (Q92731 whole entry): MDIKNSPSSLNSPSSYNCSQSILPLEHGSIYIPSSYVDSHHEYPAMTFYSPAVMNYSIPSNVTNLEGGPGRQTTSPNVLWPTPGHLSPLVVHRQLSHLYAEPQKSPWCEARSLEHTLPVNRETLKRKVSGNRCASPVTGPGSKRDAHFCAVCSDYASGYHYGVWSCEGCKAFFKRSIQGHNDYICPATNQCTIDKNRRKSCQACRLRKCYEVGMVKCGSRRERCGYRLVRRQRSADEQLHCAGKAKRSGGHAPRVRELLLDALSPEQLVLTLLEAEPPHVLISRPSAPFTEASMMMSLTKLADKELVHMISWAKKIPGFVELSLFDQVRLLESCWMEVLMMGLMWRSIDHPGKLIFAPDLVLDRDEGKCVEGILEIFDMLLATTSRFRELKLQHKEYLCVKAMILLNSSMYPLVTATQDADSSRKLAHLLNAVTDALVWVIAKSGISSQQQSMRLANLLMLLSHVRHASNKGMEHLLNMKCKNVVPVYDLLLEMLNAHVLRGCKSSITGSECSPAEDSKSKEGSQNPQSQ

The nature of series [3]: Relative binding affinity for purified estrogen receptor 1 (ER-alpha). Summed up: as §1
A short description of series [4]: Partition coefficient (logP). It counts as physicochemical. The note with it: octanol/water. The gist of the method:
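Reversed-phase HPLC on a C-8 column. Capacity factors k' extrapolated to 100% aqueous component to give k'w; logPo/w = 0.13418 + 0.98452 log k'w.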

With `CCC(=C(c1ccc(O)cc1)c1ccc(O)cc1)c1ccccc1`, the results for the RBA in series [1], in series [2] and in series [3] were 6.8%, 101% and 47.5%, respectively. Further, the logP in series [4] was 4.4.

These data come from ChEMBL document CHEMBL1139535, “Modification of the estrogenic properties of diphenols by the incorporation of ferrocene. Generation of antiproliferative effects in vitro” (J Med Chem, 2005).
